The source of these data is ChEMBL document CHEMBL3797062, “Diterpenes from the Trunk of Abies holophylla and Their Potential Neuroprotective and Anti-inflammatory Activities” (J Nat Prod, 2016).

One data set has as its system A549. Kind of data set: Cytotoxicity in human A549 cells by SRB assay. In kind it is functional, cell-based. For orientation: The SRB assay estimates cell density from bound dye.
Data set [1] is described as follows: Cytotoxicity in LPS-activated mouse BV2 cells assessed as cell viability at 20 uM after 24 hrs by MTT assay. The format is cell-based. The following applies: bv-2, 24 h. Summed up: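 Mouse microglial BV2 cells were seeded at 4 × 10^4 cells/well, treated with or without compound, stimulated with LPS (100 ng/mL), and incubated for 24 h. Viability was read by MTT assay, as the reduction of yellow MTT to purple formazan by viable cells.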
A general note: Tetrazolium assays rely on reduction of a dye to a coloured formazan, in cell work by metabolically active cells.

A short description of data set [2]: Cytotoxicity in rat C6 cells assessed as cell viability at 20 uM after 24 hrs by MTT assay. The format is cell-based. The following applies: read-out: Activity. Summed up: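 C6 glioma cells seeded at 1 × 10^5 cells/well. After 24 h, switched to serum-free DMEM with compound at 20 μM for a further 24 h. Viability by MTT, expressed as % of untreated control. Means ± SD of three independent experiments.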

A short description of data set [3]: (§1) Antiinflammatory activity in mouse BV2 cells assessed as inhibition of LPS-induced NO production after 24 hrs by Griess assay. In kind it is functional, cell-based. The following applies: BV-2, 24 h. Summed up: (§2)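 BV2 microglia seeded at 4 × 10^4 cells/well, given compound at various concentrations with LPS (100 ng/mL), incubated 24 h. Nitrite in the medium read with Griess reagent (0.1% N-1-naphthylethylenediamine dihydrochloride, 1% sulfanilamide in 5% phosphoric acid, equal volume of supernatant), absorbance at 570 nm after 10 min. Sodium nitrite standard curve. IC50 derived. L-NMMA positive control.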
(In general: The Griess reaction detects nitrite, a stable product of nitric oxide.)

The nature of data set [4]: Cytotoxicity in human HCT116 cells by SRB assay. In kind it is functional, cell-based. Conditions: HCT-116.
The test system of another data set is SK-MEL-2. Kind of data set: Cytotoxicity in human SK-MEL-2 cells by SRB assay. In kind it is functional, cell-based.
Data set [5] in a line: Cytotoxicity in human SKOV3 cells by SRB assay. The format is functional, cell-based. Conditions: SK-OV-3.
Another data set relates to C6. Briefly: Neuroprotective activity in rat C6 cells assessed as induction of NGF release at 20 uM after 24 hrs by ELISA. The format is functional. Summed up:
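C6 glioma cells seeded at 1 × 10^5 cells/well. After 24 h, treated with compound at 20 μM in serum-free DMEM for a further 24 h. NGF secreted into the conditioned medium quantified by ELISA and expressed as % of untreated control (100%). 6-Shogaol positive control. Means ± SD of three independent experiments run in triplicate.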

The next data set deals with BV-2. The data set is described as §1. The format is functional, cell-based. Summed up: as §2
A further data set relates to C6 (Rattus norvegicus). Briefly: Neuroprotective activity in rat C6 glioma cells assessed as induction of NGF release at 20 uM for 24 hrs.

Each structure is given as a SMILES string. Activity calls are given as the source filed them. The calls are words filed in the database; no cut-off is given here.

Regarding `CC(C)[C@]12C=C3CC[C@H]4[C@](C)(C(=O)O)CCC[C@]4(C)[C@@]3(CC1)OO2`, the 50% inhibitory concentration (IC50) in the data set with A549 was more than 10 µM; in [3], 57.3 µM; in [4], more than 10 µM; with SK-MEL-2 it was more than 10 µM; in [5], more than 10 µM. The Activity result in data set [1] was “Non-toxic”; in the data set with C6, 175.9%. The viability at 24 h, 20 µM in data set [2] is 109%.

As to `CC(C)C1=C[C@@]23CC[C@@H]4[C@](C)(CCC[C@@]4(C)C(=O)O)[C@H]2C[C@@H]1OO3`, the IC50 (in the data set on A549; in data set [4]; in the data set on SK-MEL-2; in data set [5]) was more than 10 µM throughout. In addition, the viability at 24 h, 20 µM in data set [2] is 102%. In the data set on BV-2, the inhibition entry was “inactive”. Also, the Activity in the data set with C6 is listed as 153%.

For `CC(C)[C@]12C=C3C(=O)C[C@H]4[C@](C)(C(=O)O)CCC[C@]4(C)[C@@]3(CC1)OO2`, the 50% inhibitory concentration (IC50) with A549 is more than 10 µM; in [3], 30.1 µM; in [4], more than 10 µM; in the data set with SK-MEL-2, more than 10 µM; in data set [5] it was more than 10 µM. The Activity entry in data set [1] was “Non-toxic”.

In the case of `CCCCC/C=C/C(=O)CCc1ccc(O)c(OC)c1` [SHOGAOL], the viability at 24 h, 20 µM in [2] is 119%. For the same compound, the Activity with C6 (Rattus norvegicus) stood at 141.8%.

For `CC(C)c1ccc2c(c1)[C@H](O)C[C@H]1[C@](C)(CO)CCC[C@]21C`, the half-maximal inhibitory concentration (IC50) (in the data set on A549; in data set [4]; in the data set on SK-MEL-2; in [5]) was more than 10 µM in each case. Further, the viability at 24 h, 20 µM in data set [2] came out at 89.3%. Besides, the inhibition result in the data set on BV-2 is “inactive”. In addition, the Activity with C6 is on record as 177.1%.

For `CC(C)c1ccc2c(c1)CC[C@H]1[C@](C)(C(=O)O)CCC[C@]21C` [DEHYDROABIETIC ACID], the IC50 (in the data set on A549; in data set [4]; with SK-MEL-2; in data set [5]) was more than 10 µM throughout. For the same compound, in [2], the viability at 24 h, 20 µM is 92.3%. Also, the inhibition result in the data set on BV-2 was “inactive”. The Activity in the data set on C6 amounted to 170.2%.

For the compound `CC(C)C1=C[C@@]2(O)CC[C@@H]3[C@](C)(CCC[C@@]3(C)C(=O)O)[C@H]2CC1=O`, the half-maximal inhibitory concentration (IC50) with A549 is more than 10 µM; in data set [3], 56.1 µM; in data set [4], more than 10 µM; with SK-MEL-2, more than 10 µM; in [5], more than 10 µM. In addition, the Activity result in data set [1] was “Non-toxic”; with C6 it was 166.1%. In data set [2], the viability at 24 h, 20 µM amounted to 91.2%.

As to `CC(C)[C@]1(O)C=C2C(=O)C[C@@H]3[C@](C)(CCC[C@@]3(C)C(=O)O)[C@H]2CC1`, the IC50 (in the data set with A549; in [4]; with SK-MEL-2; in data set [5]) was more than 10 µM each time. Also, the viability at 24 h, 20 µM in data set [2] worked out at 94.5%. Besides, the inhibition entry with BV-2 was “inactive”. The Activity in the data set with C6 worked out at 175.6%.

Turning to `CO[C@@]1(C(C)C)C=C2[C@H](O)C[C@@H]3[C@](C)(CCC[C@@]3(C)C(=O)O)[C@H]2CC1`, the half-inhibitory concentration (IC50) (with A549; in [4]; with SK-MEL-2; in data set [5]) was more than 10 µM throughout. Also, the viability at 24 h, 20 µM in data set [2] is 78.1%. The inhibition entry with BV-2 was “inactive”. Besides, the Activity in the data set on C6 was found to be 169.4%.

Turning to `CC(C)c1ccc2c(c1)C(=O)C[C@H]1[C@](C)(C(=O)O)CCC[C@]21C`, the IC50 (with A549; in data set [4]; in the data set on SK-MEL-2; in data set [5]) was more than 10 µM in each case. Moreover, the viability at 24 h, 20 µM in data set [2] came to 104%. Moreover, the inhibition entry in the data set on BV-2 was “inactive”. Besides, the Activity in the data set with C6 was 201.8%.

One may read the IC50 as the midpoint of a concentration-inhibition curve.
